Columns and labels:
[1] = Anticoagulant activity in rabbit plasma assessed as increase in prothrombin time; format: functional, Oryctolagus cuniculus
Outline: (§1)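 Concentration doubling clotting time (EC2x), human or rabbit plasma. Plasma from centrifugation at 2000 g, 10 min. Inhibitor stock in DMSO, serially diluted; clotting time measured in control plasma and plasma with five to seven inhibitor concentrations. PT run on temperature-controlled automated coagulation analyser with Thromborel-S reagent. Duplicate determinations at each concentration.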

[2] = Anticoagulant activity in healthy human plasma assessed as increase in prothrombin time; format: functional; outline: as §1
[3] = Anticoagulant activity in rabbit plasma assessed as increase in activated partial thromboplastin time; format: functional, Oryctolagus cuniculus
[4] = Anticoagulant activity in healthy human plasma assessed as increase in activated partial thromboplastin time; format: functional
[5] = biological target: Coagulation factor X (Homo sapiens, UniProt P00742); test: Inhibition of human coagulation factor 10a assessed as reduction in p-nitroaniline cleavage from pefachrome substrate preincubated for 10 mins followed by substrate addition measured after 20 mins
Sequence of Coagulation factor X (P00742 41-179 limits assumed): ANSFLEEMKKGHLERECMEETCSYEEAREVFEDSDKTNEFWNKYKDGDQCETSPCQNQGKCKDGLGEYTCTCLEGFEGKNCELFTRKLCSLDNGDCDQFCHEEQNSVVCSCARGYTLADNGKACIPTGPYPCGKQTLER
Sequence of Coagulation factor X (P00742 235-488 limits assumed): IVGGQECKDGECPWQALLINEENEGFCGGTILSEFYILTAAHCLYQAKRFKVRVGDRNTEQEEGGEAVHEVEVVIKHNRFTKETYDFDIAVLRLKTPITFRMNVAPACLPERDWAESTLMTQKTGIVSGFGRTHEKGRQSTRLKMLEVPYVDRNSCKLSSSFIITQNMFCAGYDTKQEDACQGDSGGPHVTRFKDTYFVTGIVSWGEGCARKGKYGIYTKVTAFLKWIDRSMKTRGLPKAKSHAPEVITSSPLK

[6] = species on record: Rattus norvegicus; test: Antithrombotic activity in rat venous thrombus model assessed as inhibition of thrombus formation relative to control; format: functional
Outline: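 Rat venous stasis model: after 2 h the abdomen was reopened and the vena cava dissected longitudinally. Thrombus removed, held at 37 °C for 24 h, then dry weight measured.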

| Structure (SMILES) | 2PT [1] | 2PT [2] | 2aPTT [3] | 2aPTT [4] | IC50 [5] | inhibition (INH) [6] |
| --- | --- | --- | --- | --- | --- | --- |
| COc1ccc(-n2nc(-n3cccc3CN(C)C)c3c2C(=O)N(c2ccc(N4CCCCC4=O)cc2)CC3)cc1 | 1.9 µM | 1.5 µM | 3.2 µM | 3.5 µM |  |  |
| COc1ccc(-n2nc(-c3n[nH]c(C)n3)c3c2C(=O)N(c2ccc(N4CCCCC4=O)cc2)CC3)cc1 | 1.9 µM | 1.6 µM | 3.2 µM | 3.7 µM |  |  |
| COc1ccc(-n2nc(-c3n[nH]c(C(C)(C)C)n3)c3c2C(=O)N(c2ccc(N4CCCCC4=O)cc2)CC3)cc1 | 1.4 µM | 1 µM | 4.1 µM | 2.3 µM | 850 nM | 70% |
| CCN(CC)CCCn1cnnc1-c1nn(-c2ccc(OC)cc2)c2c1CCN(c1ccc(N3CCCCC3=O)cc1)C2=O | 6.1 µM | 5 µM | 11.1 µM | 10 µM |  |  |
| COc1ccc(-n2nc(-c3n[nH]c(C4CC4)n3)c3c2C(=O)N(c2ccc(N4CCCCC4=O)cc2)CC3)cc1 | 4.9 µM | 3.5 µM | 6 µM | 5.1 µM |  |  |
| COc1ccc(-n2nc(-c3n[nH]c(=O)n3-c3ccc(OC)cc3)c3c2C(=O)N(c2ccc(N4CCCCC4=O)cc2)CC3)cc1 | 9.2 µM | 14.8 µM | 19.2 µM | 21.3 µM |  |  |
| O=C1CCCCN1c1ccc(N2CCc3c(-c4nc[nH]n4)nn(-c4ccc(Br)cc4)c3C2=O)cc1 | 7.9 µM | 6.4 µM | 10.2 µM | 11.3 µM |  |  |
| COc1ccc(-n2nc(-c3nncn3CCN(C)C)c3c2C(=O)N(c2ccc(N4CCCCC4=O)cc2)CC3)cc1 | 4.4 µM | 3.9 µM | 8 µM | 7 µM |  |  |
| COc1ccc(-n2nc(-c3ncn(C)n3)c3c2CCN(c2ccc(N4CCCCC4=O)cc2)C3=O)cc1 | 0.9 µM | 0.8 µM | 3 µM | 1.9 µM | 2400 nM | 65% |
| O=C1CCCCN1c1ccc(N2CCc3c(-c4nc[nH]n4)nn(-c4ccc(Cl)cc4)c3C2=O)cc1 | 4.2 µM | 4.3 µM | 9.9 µM | 8.4 µM |  |  |
| COc1ccc(-n2nc(-c3n[nH]c(=O)n3-c3ccccc3)c3c2C(=O)N(c2ccc(N4CCCCC4=O)cc2)CC3)cc1 | 13.3 µM | 12.9 µM | 22.1 µM | 20.3 µM |  |  |
| O=C1CCCCN1c1ccc(N2CCc3c(-c4nc[nH]n4)nn(-c4ccc(F)cc4)c3C2=O)cc1 | 2.8 µM | 1.8 µM | 5.1 µM | 4.5 µM |  |  |
| COc1ccc(-n2nc(-c3nc[nH]n3)c3c2C(=O)N(c2ccc(N4CCCCC4=O)cc2)CC3)cc1 | 0.7 µM | 0.5 µM | 1.2 µM | 0.8 µM | 150 nM | 99% |
| COCc1nc(-c2nn(-c3ccc(OC)cc3)c3c2CCN(c2ccc(N4CCCCC4=O)cc2)C3=O)n[nH]1 | 3 µM | 2.4 µM | 6 µM | 4.1 µM |  |  |
| O=C1CCCCN1c1ccc(N2CCc3c(-c4nc[nH]n4)nn(-c4ccc(OC(F)F)cc4)c3C2=O)cc1 | 4 µM | 3.6 µM | 7.8 µM | 6.6 µM |  |  |
| COc1ccc(-n2nc(-c3n[nH]c(C4CCCO4)n3)c3c2C(=O)N(c2ccc(N4CCCCC4=O)cc2)CC3)cc1 (configuration not stated) | 5 µM | 3.9 µM | 7.9 µM | 6.3 µM |  |  |
| COc1ccc(-n2nc(-c3n[nH]c(=O)n3-c3ccccc3C(F)(F)F)c3c2C(=O)N(c2ccc(N4CCCCC4=O)cc2)CC3)cc1 | 17.9 µM | 16.8 µM | 32.1 µM | 30.1 µM |  |  |
| COc1ccc(-n2nc(-n3cccc3CN3CCOCC3)c3c2C(=O)N(c2ccc(N4CCCCC4=O)cc2)CC3)cc1 | 1.7 µM | 1.1 µM | 3.9 µM | 2.4 µM | 2400 nM | 57% |
| O=C1CCCCN1c1ccc(N2CCc3c(-c4nc[nH]n4)nn(-c4ccc(OC(F)(F)F)cc4)c3C2=O)cc1 | 6.4 µM | 5.5 µM | 12 µM | 10.5 µM |  |  |
| COc1ccc(-n2nc(-c3nncn3CCCN(C)C)c3c2C(=O)N(c2ccc(N4CCCCC4=O)cc2)CC3)cc1 | 5.7 µM | 4.5 µM | 10.1 µM | 9 µM |  |  |
| COc1ccc(-n2nc(C(N)=O)c3c2C(=O)N(c2ccc(N4CCCCC4=O)cc2)CC3)cc1 [APIXABAN] | 0.6 µM | 0.8 µM | 1.4 µM | 0.9 µM |  | 96% |
| CCN(CC)Cc1cccn1-c1nn(-c2ccc(OC)cc2)c2c1CCN(c1ccc(N3CCCCC3=O)cc1)C2=O | 2.1 µM | 1.6 µM | 3.9 µM | 3.7 µM |  |  |
| COc1ccc(-n2nc(-c3nncn3CCCN3CCOCC3)c3c2C(=O)N(c2ccc(N4CCCCC4=O)cc2)CC3)cc1 | 7.5 µM | 5.5 µM | 15 µM | 10.5 µM |  |  |
| COc1ccc(-n2nc(C(N)=O)c3c2C(=O)N(c2ccc(C4=NCCCN4)cc2)CC3)cc1 | 1.1 µM | 0.9 µM | 2 µM | 1.1 µM | 350 nM | 82% |
| COc1ccc(-n2nc(-c3ncnn3C)c3c2CCN(c2ccc(N4CCCCC4=O)cc2)C3=O)cc1 | 4.1 µM | 3.3 µM | 15.1 µM | 10 µM |  |  |
| COc1ccc(-n2nc(C(N)=O)c3c2C(=O)N(c2ccc(C4=NCCN4)cc2)CC3)cc1 | 0.7 µM | 0.9 µM | 1 µM | 0.9 µM | 1990 nM | 66% |
